In brackets after ≈: the same amount, converted by molar mass. Activity calls are given as the source filed them. No cut-off for these calls is given here.
Legend:
Staphylococcus aureus [1] = experiment: Antibacterial activity against methicillin-resistant Staphylococcus aureus isolate 4 after 16 hrs by agar dilution method; type: functional; details: isolate 4, 16 h
Summary of the method: (§1)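 Agar dilution in LB agar with compound (from methanol solutions) at final 0.5–64 μg/ml per plate. Strains grown 16 h at 37 °C, 250 rpm in LB broth, adjusted to OD600 0.25±0.05, diluted 10^4-fold; 2 μl spotted per plate, incubated 16 h at 37 °C. MIC = lowest concentration with no visible colonies; at least two independent experiments. Linezolid and PTM as controls.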

Staphylococcus aureus [2] = experiment: Antibacterial activity against methicillin-resistant Staphylococcus aureus isolate 5 after 16 hrs by agar dilution method; type: functional; details: isolate 5, 16 h; summary of the method: as §1
Staphylococcus aureus [3] = experiment: Antibacterial activity against Staphylococcus aureus ATCC 29213 after 16 hrs by agar dilution method; type: functional; details: ATCC 29213, 16 h; summary of the method: as §1
Staphylococcus aureus [4] = experiment: Antibacterial activity against methicillin-sensitive Staphylococcus aureus isolate 1 after 16 hrs by agar dilution method; type: functional; details: isolate 1, 16 h; summary of the method: as §1
Staphylococcus aureus [5] = experiment: Antibacterial activity against methicillin-resistant Staphylococcus aureus isolate 6 after 16 hrs by agar dilution method; type: functional; details: isolate 6, 16 h; summary of the method: as §1
Staphylococcus aureus [6] = experiment: Antibacterial activity against methicillin-resistant Staphylococcus aureus isolate 3 after 16 hrs by agar dilution method; type: functional; details: isolate 3, 16 h; summary of the method: as §1
Staphylococcus aureus [7] = experiment: Antibacterial activity against methicillin-sensitive Staphylococcus aureus isolate 2 after 16 hrs by agar dilution method; type: functional; details: isolate 2, 16 h; summary of the method: as §1
Staphylococcus aureus [8] = experiment: Antibacterial activity against methicillin-resistant Staphylococcus aureus after 18 hrs in presence of 10% human serum by resazurin dye-based assay; type: functional
Summary of the method: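 One clinical MRSA strain grown to exponential phase (OD600 = 0.5), diluted to 10^6 CFU/ml in Mueller-Hinton broth; 100 μl compound dilutions mixed with 100 μl bacteria with or without 10% human serum, 18 h at 37 °C. Resazurin (0.66 mM, 50 μl) then added and read visually.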

Staphylococcus aureus [9] = experiment: Antibacterial activity against methicillin-resistant Staphylococcus aureus infected in C57BL/6J mouse assessed as reduction in bacterial load in kidney at 50 mg/kg, ip administered 1 and 5 hrs postinfection and measured at 12 hrs post bacterial infection; type: functional, organism-based
Summary of the method: (§2)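 Female C57BL/6J mice, 6–8 weeks, 18–21 g, infected ip with 2 × 10^7 CFU MRSA in 0.2 ml saline with 5% hog gastric mucin. Dosed ip 50 mg/kg at 1 and 5 h post-infection; test agents at 5 mg/mL in 12.5% DMSO/30% propanediol/30% PEG400/27.5% saline, vancomycin in saline, saline control. At 12 h blood and homogenized kidneys plated on LB agar overnight at 37 °C for CFU; n = 5, mean ± SEM, unpaired two-tailed t-test.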

Staphylococcus aureus [10] = experiment: Antibacterial activity against methicillin-resistant Staphylococcus aureus infected in C57BL/6J mouse assessed as reduction in bacterial load in blood at 50 mg/kg, ip administered 1 and 5 hrs postinfection and measured at 12 hrs post bacterial infection; type: functional, organism-based; summary of the method: as §2

| Structure (SMILES) | MIC (Staphylococcus aureus [1]) | MIC (Staphylococcus aureus [2]) | MIC (Staphylococcus aureus [3]) | MIC (Staphylococcus aureus [4]) | MIC (Staphylococcus aureus [5]) | MIC (Staphylococcus aureus [6]) | MIC (Staphylococcus aureus [7]) | MIC (Staphylococcus aureus [8]) | Activity (Staphylococcus aureus [9]) | Activity (Staphylococcus aureus [10]) |
| --- | --- | --- | --- | --- | --- | --- | --- | --- | --- | --- |
| Cc1cccc(C2=C[C@]34C[C@@H]5C[C@H](O[C@@]5(C)C3)[C@H]4[C@](C)(CCC(=O)Nc3c(O)ccc(C(=O)O)c3O)C2=O)c1 | 8 mg/L (≈ 15 µM) | 8 mg/L (≈ 15 µM) | 8 mg/L (≈ 15 µM) | 4 mg/L (≈ 7.52 µM) | 8 mg/L (≈ 15 µM) | 8 mg/L (≈ 15 µM) | 4 mg/L (≈ 7.52 µM) | – | – | – |
| C[C@]12C[C@@]34C=C(c5cc(Cl)cc(Cl)c5)C(=O)[C@@](C)(CCC(=O)Nc5c(O)ccc(C(=O)O)c5O)[C@@H]3[C@H](C[C@H]1C4)O2 | 8 mg/L (≈ 13.6 µM) | 8 mg/L (≈ 13.6 µM) | 8 mg/L (≈ 13.6 µM) | 8 mg/L (≈ 13.6 µM) | 8 mg/L (≈ 13.6 µM) | 8 mg/L (≈ 13.6 µM) | 8 mg/L (≈ 13.6 µM) | – | – | – |
| C[C@]12C[C@@]34C=C(c5ccc6ccccc6c5)C(=O)[C@@](C)(CCC(=O)Nc5c(O)ccc(C(=O)O)c5O)[C@@H]3[C@H](C[C@H]1C4)O2 | 8 mg/L (≈ 14.1 µM) | 8 mg/L (≈ 14.1 µM) | 8 mg/L (≈ 14.1 µM) | 8 mg/L (≈ 14.1 µM) | 8 mg/L (≈ 14.1 µM) | 8 mg/L (≈ 14.1 µM) | 8 mg/L (≈ 14.1 µM) | – | – | – |
| C[C@]12C[C@@]34C=CC(=O)[C@@](C)(CCC(=O)Nc5c(O)ccc(C(=O)O)c5O)[C@@H]3[C@H](C[C@H]1C4)O2 | 1 mg/L (≈ 2.27 µM) | 1 mg/L (≈ 2.27 µM) | 0.5 mg/L (≈ 1.13 µM) | 0.5 mg/L (≈ 1.13 µM) | 1 mg/L (≈ 2.27 µM) | 0.5 mg/L (≈ 1.13 µM) | 0.5 mg/L (≈ 1.13 µM) | 8 mg/L | Active | Active |
| C[C@]12C[C@@]34C=C(c5ccccc5-c5ccccc5)C(=O)[C@@](C)(CCC(=O)Nc5c(O)ccc(C(=O)O)c5O)[C@@H]3[C@H](C[C@H]1C4)O2 | 8 mg/L (≈ 13.5 µM) | 8 mg/L (≈ 13.5 µM) | 4 mg/L (≈ 6.74 µM) | 8 mg/L (≈ 13.5 µM) | 8 mg/L (≈ 13.5 µM) | 8 mg/L (≈ 13.5 µM) | 8 mg/L (≈ 13.5 µM) | – | – | – |
| C[C@]12C[C@@]34C=C(c5ccc(Br)cc5)C(=O)[C@@](C)(CCC(=O)Nc5c(O)ccc(C(=O)O)c5O)[C@@H]3[C@H](C[C@H]1C4)O2 | 4 mg/L (≈ 6.71 µM) | 2 mg/L (≈ 3.35 µM) | 2 mg/L (≈ 3.35 µM) | 2 mg/L (≈ 3.35 µM) | 2 mg/L (≈ 3.35 µM) | 4 mg/L (≈ 6.71 µM) | 4 mg/L (≈ 6.71 µM) | – | – | – |
| Cc1ccc(C2=C[C@]34C[C@@H]5C[C@H](O[C@@]5(C)C3)[C@H]4[C@](C)(CCC(=O)Nc3c(O)ccc(C(=O)O)c3O)C2=O)cc1 | 16 mg/L (≈ 30.1 µM) | 16 mg/L (≈ 30.1 µM) | 8 mg/L (≈ 15 µM) | 8 mg/L (≈ 15 µM) | 16 mg/L (≈ 30.1 µM) | 8 mg/L (≈ 15 µM) | 8 mg/L (≈ 15 µM) | – | – | – |
| C[C@]12C[C@@]34C=C(c5ccccc5)C(=O)[C@@](C)(CCC(=O)Nc5c(O)ccc(C(=O)O)c5O)[C@@H]3[C@H](C[C@H]1C4)O2 | 16 mg/L (≈ 30.9 µM) | 16 mg/L (≈ 30.9 µM) | 16 mg/L (≈ 30.9 µM) | 16 mg/L (≈ 30.9 µM) | 16 mg/L (≈ 30.9 µM) | 16 mg/L (≈ 30.9 µM) | 16 mg/L (≈ 30.9 µM) | – | – | – |
| Cc1ccccc1C1=C[C@]23C[C@@H]4C[C@H](O[C@@]4(C)C2)[C@H]3[C@](C)(CCC(=O)Nc2c(O)ccc(C(=O)O)c2O)C1=O | 16 mg/L (≈ 30.1 µM) | 16 mg/L (≈ 30.1 µM) | 8 mg/L (≈ 15 µM) | 8 mg/L (≈ 15 µM) | 16 mg/L (≈ 30.1 µM) | 16 mg/L (≈ 30.1 µM) | 16 mg/L (≈ 30.1 µM) | – | – | – |
| CCCCCc1ccc(C2=C[C@]34C[C@@H]5C[C@H](O[C@@]5(C)C3)[C@H]4[C@](C)(CCC(=O)Nc3c(O)ccc(C(=O)O)c3O)C2=O)cc1 | 4 mg/L (≈ 6.81 µM) | 4 mg/L (≈ 6.81 µM) | 4 mg/L (≈ 6.81 µM) | 4 mg/L (≈ 6.81 µM) | 4 mg/L (≈ 6.81 µM) | 4 mg/L (≈ 6.81 µM) | 4 mg/L (≈ 6.81 µM) | – | – | – |
| C[C@]12C[C@@]34C=C(c5ccc(-c6ccccc6)cc5)C(=O)[C@@](C)(CCC(=O)Nc5c(O)ccc(C(=O)O)c5O)[C@@H]3[C@H](C[C@H]1C4)O2 | 8 mg/L (≈ 13.5 µM) | 8 mg/L (≈ 13.5 µM) | 4 mg/L (≈ 6.74 µM) | 8 mg/L (≈ 13.5 µM) | 8 mg/L (≈ 13.5 µM) | 8 mg/L (≈ 13.5 µM) | 8 mg/L (≈ 13.5 µM) | – | – | – |
